In ChEMBL document CHEMBL1125205, “Phosphorus-containing inhibitors of HMG-CoA reductase. 2. Synthesis and biological activities of a series of substituted pyridines containing a hydroxyphosphinyl moiety” (J Med Chem, 1991):

What was measured:
[1] = target: T1, 3-hydroxy-3-methylglutaryl-coenzyme A reductase (Rattus norvegicus, UniProt P51639); assay: In vitro for inhibition of rat HMG-CoA reductase.; details: read-out: I50
T1 sequence (P51639 whole entry): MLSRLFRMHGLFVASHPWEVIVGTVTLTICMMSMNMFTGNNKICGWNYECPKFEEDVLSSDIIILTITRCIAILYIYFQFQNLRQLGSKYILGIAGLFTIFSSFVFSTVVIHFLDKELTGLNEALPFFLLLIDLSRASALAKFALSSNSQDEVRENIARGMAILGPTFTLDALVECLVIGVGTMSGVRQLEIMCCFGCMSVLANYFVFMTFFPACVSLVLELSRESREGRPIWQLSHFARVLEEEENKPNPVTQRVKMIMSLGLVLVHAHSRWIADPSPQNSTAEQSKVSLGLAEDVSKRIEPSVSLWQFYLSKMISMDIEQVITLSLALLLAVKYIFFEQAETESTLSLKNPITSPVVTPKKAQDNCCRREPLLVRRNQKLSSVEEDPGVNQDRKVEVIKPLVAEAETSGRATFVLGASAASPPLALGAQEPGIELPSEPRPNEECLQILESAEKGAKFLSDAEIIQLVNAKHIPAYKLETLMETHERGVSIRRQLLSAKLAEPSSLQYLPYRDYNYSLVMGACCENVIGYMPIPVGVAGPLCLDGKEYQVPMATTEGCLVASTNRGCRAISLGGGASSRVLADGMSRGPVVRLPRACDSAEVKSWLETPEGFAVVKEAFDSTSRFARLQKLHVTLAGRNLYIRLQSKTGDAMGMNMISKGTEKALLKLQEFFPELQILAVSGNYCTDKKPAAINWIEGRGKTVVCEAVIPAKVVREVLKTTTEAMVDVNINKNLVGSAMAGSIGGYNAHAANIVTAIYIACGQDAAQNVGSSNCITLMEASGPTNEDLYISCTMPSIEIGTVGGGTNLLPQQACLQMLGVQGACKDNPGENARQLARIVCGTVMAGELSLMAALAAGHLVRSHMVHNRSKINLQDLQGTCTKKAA
In short: (§1)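 Enzyme source: hepatic microsomes from cholestyramine-fed Sprague-Dawley rats. Final assay conditions: 0.04 M potassium phosphate pH 7.2, KCl, sucrose, EDTA, 10 mM DTT, 1% DMSO, 50-200 µg microsomal protein. Microsomes were preincubated with 2.7 mM NADPH for 15 min at 37 °C, then with compound for 15 min. 100 µM 14C-[D,L]-HMG-CoA was then added for 20 min at 37 °C. Read-out: 14C-mevalonate, corrected by 3H-mevalonate recovery. I50 taken from composite dose-response regressions, 2-5 experiments.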

Homo sapiens = organism: Homo sapiens; assay: The compound was tested for inhibition of Cholesterol synthesis from [14C]- Acetate in human skin fibroblasts; assay type: functional
In short: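 Human skin fibroblasts (passage 7-27) were plated at 5 × 10^5 cells/well and cultured 18 h. Sterol synthesis was induced by 24 h in serum-free MEM with 1.0% fatty acid-free BSA. Cells were preincubated with compound for 30 min (DMSO ≤1.0%), then given sodium [1-14C]acetate at 2.0 µCi/mL for 4 h. Label in the extracted cholesterol peak was compared with controls. I50 from composite curves of ≥2 experiments.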

Rattus norvegicus [2] = assay: The compound was tested in vivo for inhibition of Cholesterol Biosynthesis from [14C]- acetate in rat after peroral administration.; assay type: functional; details: po
Rattus norvegicus [3] = organism: Rattus norvegicus; assay: The compound was tested for inhibition of Cholesterol synthesis from [14C]- Acetate in hepatocytes of rats.; assay type: functional; details: Hepatocyte
In short: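 Rat hepatocytes were freshly isolated by collagenase perfusion, 70-90% viable. Cells were suspended at 5 × 10^6 per 2.0 mL in Tris pH 7.4 incubation medium with cofactors; DMSO was ≤1.0% final. Incubation was with [14C]acetate (2 µCi/mL) for 2.0 h at 37 °C. Lipids were extracted by Bligh-Dyer and the percent of label in the cholesterol peak was compared with controls. I50 from composite curves of two or more studies.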

[4] = It is the ratio of I50 fibroblasts to that of I50 hepatocytes.; assay type: functional, Hepatocyte
In short: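 Selectivity is the ratio of I50 in human skin fibroblasts to I50 in freshly isolated rat hepatocytes. Each I50 came from [14C]acetate incorporation into cholesterol, measured as percent inhibition versus controls from composite dose-response data.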

Rattus norvegicus [5] = assay: The compound was tested in vivo for inhibition of Cholesterol Biosynthesis from [14C]- acetate in rat after intravenous administration.; assay type: functional
In short: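 Male Sprague-Dawley rats (200-300 g) were kept on a reverse light cycle. Salt forms were given iv into the tail vein in saline, 5 min before ip sodium [1-14C]acetate (25 µCi/100 g), dosed 2 h before mid-dark. Blood was taken 2 h after mid-dark. Read-out: 14C nonsaponifiable plasma lipid per mL versus controls, 4-5 rats/group. ED50 from log dose regressions, mean of ≥2 experiments.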

[6] = target: T1, 3-hydroxy-3-methylglutaryl-coenzyme A reductase; assay: The compound was tested in vitro for inhibition of rat hepatic HMG-CoA reductase.; assay type: functional; details: read-out: I50; in short: as §1

Structure (SMILES) | IC50 [1] | IC50 [6] | IC50 (Homo sapiens; read-out: I 50) | ED50 (Rattus norvegicus [2]) | IC50 (Rattus norvegicus [3]; read-out: I 50) | Selectivity [4] | ED50 (Rattus norvegicus [5]) | IC50 (Homo sapiens; read-out: I50) | IC50 (Rattus norvegicus [3]; read-out: I50)
CC(C)c1nc(-c2ccccc2)cc(-c2ccc(F)cc2)c1/C=C/P(=O)([O-])C[C@H](O)CC(=O)[O-].[Li+].[Li+] | 0.0019 µM |  | 2 µM | 21.4 mg/kg | 0.077 µM | 26 | 0.22 mg/kg |  | 
CCc1c(-c2ccccc2)nc(C(C)C)c(/C=C/P(=O)([O-])C[C@H](O)CC(=O)[O-])c1-c1ccc(F)cc1.[Na+].[Na+] | 0.00055 µM |  | 4.7 µM | > 10 mg/kg | 0.241 µM | 19.5 | 0.2 mg/kg |  | 
Cc1c(-c2ccccc2)nc(C(C)C)c(/C=C/P(=O)([O-])C[C@H](O)CC(=O)[O-])c1-c1ccc(F)cc1.[Na+].[Na+] | 0.0012 µM |  | 2 µM | 0.46 mg/kg | 0.26 µM | 7.7 | 0.1 mg/kg |  | 
CC[C@H](C)C(=O)O[C@H]1C[C@H](O)C=C2C=C[C@H](C)[C@H](CC[C@@H](O)C[C@@H](O)CC(=O)[O-])[C@H]21.[Na+] [PRAVASTATIN SODIUM] |  | 0.024 µM |  | 0.75 mg/kg |  | 31 | 0.053 mg/kg |  | 
CC[C@H](C)C(=O)O[C@@H]1C[C@@H](C)C=C2C=C[C@H](C)[C@H](CC[C@@H](O)C[C@H](O)CC(=O)[O-])C21.[Na+] (some centres undefined) |  |  |  | 0.4 mg/kg |  |  | 0.033 mg/kg | 0.0188 µM | 0.146 µM

More lines, main results first:

IC50 [1] | IC50 [6] | Structure (SMILES) | IC50 (Homo sapiens; read-out: I 50) | ED50 (Rattus norvegicus [2]) | IC50 (Rattus norvegicus [3]; read-out: I 50) | Selectivity [4] | ED50 (Rattus norvegicus [5]) | IC50 (Homo sapiens; read-out: I50) | IC50 (Rattus norvegicus [3]; read-out: I50)
0.0056 µM |  | CCc1c(-c2ccccc2)nc(C(C)C)c(C#CP(=O)([O-])C[C@H](O)CC(=O)[O-])c1-c1ccc(F)cc1.[Na+].[Na+] | 6.75 µM | 4.5 mg/kg | 0.519 µM | 13 |  |  | 
0.062 µM |  | CC(C)c1nc(-c2ccccc2)cc(-c2ccc(F)cc2)c1C#CP(=O)([O-])C[C@H](O)CC(=O)[O-].[Li+].[Li+] | 9.3 µM | 3.9 mg/kg | 0.197 µM | 47 | 0.47 mg/kg |  | 
0.0061 µM |  | CC(C)c1nc(C(C)(C)C)cc(-c2ccc(F)cc2)c1C#CP(=O)([O-])C[C@H](O)CC(=O)[O-].[Na+].[Na+] | 2.4 µM | 3.5 mg/kg | 0.556 µM | 4.3 | 0.7 mg/kg |  | 
0.0045 µM |  | Cc1c(-c2ccccc2)nc(C(C)C)c(C#CP(=O)([O-])C[C@H](O)CC(=O)[O-])c1-c1ccc(F)cc1.[Li+].[Li+] | 11.3 µM | 3.1 mg/kg | 0.081 µM | 140 | 0.13 mg/kg |  | 
